In ChEMBL document CHEMBL4396897, “Potent 5-Cyano-6-phenyl-pyrimidin-Based Derivatives Targeting DCN1-UBE2M Interaction” (J Med Chem, 2019):
The source made the active and inactive calls. The rule behind the calls is not given here.

Columns and labels:
[1] = target: T1, DCN1-like protein 1 (Homo sapiens, UniProt Q96GG9); assay: Binding affinity to N-terminal His6-tagged recombinant human DCN1 expressed in Escherichia coli BL21-AI assessed as reduction in DCN1-FAM-labelled N-terminal acetylated UBE2M (1 to 12 residues) protein-protein interaction after 30 mins by fluorescence polarization competitive binding assay
T1 sequence (Q96GG9 whole entry, the tested form may be a part): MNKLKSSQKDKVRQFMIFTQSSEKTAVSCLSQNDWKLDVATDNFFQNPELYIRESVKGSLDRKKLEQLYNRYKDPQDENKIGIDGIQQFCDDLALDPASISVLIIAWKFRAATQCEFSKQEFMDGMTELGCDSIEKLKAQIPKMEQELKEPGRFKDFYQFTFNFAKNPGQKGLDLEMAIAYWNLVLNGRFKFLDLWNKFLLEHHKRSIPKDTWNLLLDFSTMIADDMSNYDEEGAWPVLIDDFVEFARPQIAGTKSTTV

[2] = target: T1, DCN1-like protein 1; assay: Binding affinity to N-terminal GST tagged recombinant human DCN1 (58 to 259 residues) expressed in Escherichia coli BL21(DE3) assessed as reduction in DCN1-FAM-labelled N-terminal acetylated UBE2M (1 to 21 residues) protein-protein interaction after 30 mins by HTRF assay
[3] = test system: MCF7; assay: Antiproliferative activity against human MCF7 after 72 hrs by MTT assay; type: functional, cell-based; details: MCF7, 72 h
Method in brief: (§1)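 MTT viability assay: cells seeded at 2~5×10^3 per well, exposed to serial dilutions of compound for 72h, then MTT (5 mg/mL in PBS) added for 4h at 37°C. Formazan dissolved in DMSO and read at 490nm. IC50 reported as mean ± SD of three independent experiments.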

[4] = test system: PC-3; assay: Antiproliferative activity against human PC3 after 72 hrs by MTT assay; type: functional, cell-based; details: PC-3, 72 h; method in brief: as §1
[5] = test system: KYSE-70 cell line; assay: Antiproliferative activity against human KYSE-70 after 72 hrs by MTT assay; type: functional, cell-based; details: KYSE-70, 72 h; method in brief: as §1
[6] = test system: SMMC-7721; assay: Antiproliferative activity against human SMMC7721 after 72 hrs by MTT assay; type: functional, cell-based; details: SMMC-7721, 72 h; method in brief: as §1
[7] = test system: PC-9; assay: Antiproliferative activity against human PC9 by MTT assay; type: functional, cell-based; method in brief: as §1
[8] = target: DCN1-like protein 1/NEDD8-conjugating enzyme Ubc12 (Homo sapiens) (UniProt Q96GG9+P61081); assay: Inhibition of DCN1-UBE2M protein-protein interaction in human NCI-H1975 cells assessed as stabilization of DCN1 at 10 uM incubated for 5 hrs at 53 degC by cellular thermal shift assay; type: cell-based
Sequence of DCN1-like protein 1/NEDD8-conjugating enzyme Ubc12 (Homo sapiens) (P61081 whole entry, looked up): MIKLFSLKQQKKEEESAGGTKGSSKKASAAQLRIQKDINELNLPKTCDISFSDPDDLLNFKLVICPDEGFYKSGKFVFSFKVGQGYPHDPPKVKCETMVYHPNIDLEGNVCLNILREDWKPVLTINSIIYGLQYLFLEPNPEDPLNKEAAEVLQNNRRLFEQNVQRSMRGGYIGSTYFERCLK
Sequence of DCN1-like protein 1/NEDD8-conjugating enzyme Ubc12 (Homo sapiens) (Q96GG9 whole entry, looked up): as the sequence (Q96GG9 whole entry, the tested form may be a part) above
Method in brief: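 H1975 cells exposed to 10µM compound or 1‰ DMSO for 3-5h (5h in legend), collected, aliquoted and heated 10 min across 43–61°C. Cells lysed by three liquid-nitrogen freeze-thaw cycles and centrifuged at 12,000×g for 20 min. Soluble DCN1 in supernatant quantified by Western blot band intensity; at least three experiments.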

Structure (SMILES)	IC50 [1] [nM]	IC50 [2] [nM]	IC50 [3] [µM]	IC50 [4] [µM]	IC50 [5] [µM]	IC50 [6] [µM]	IC50 [7] [µM]	inhibition [8]
C#CCSc1nc(Sc2ccc(N)s2)c(C#N)c(-c2cc(OC)c(OC)c(OC)c2)n1	196	66						
C#CCSc1nc(Sc2nnnn2C)c(C#N)c(-c2ccc(Cl)cc2)n1	78.5	102						
C#CCSc1nc(Sc2nccs2)c(C#N)c(-c2ccc(Br)cc2)n1	552	189	11.6	8.53	10.9	3.99	12.1	
C#CCSc1nc(Sc2ccccn2)c(C#N)c(-c2cc(OC)c(OC)c(OC)c2)n1	> 10000	> 2500	> 10	> 10	> 10	> 20	> 20	
C#CCSc1nc(Sc2nc(C)c(C)s2)c(C#N)c(-c2cc(OC)c(OC)c(OC)c2)n1	> 10000	> 10000	> 20	> 20	> 20	> 20	> 20	
C#CCSc1nc(Sc2nnnn2CCN(C)C)c(C#N)c(-c2ccc(Cl)cc2)n1	63.5	123	6.18	7.17	6.56	7.34	5.3	
C#CCSc1nc(Sc2nnnn2C)c(C#N)c(-c2ccccc2)n1	> 20000	> 20000						
C#CCSc1nc(Sc2nnnn2CCN(C)C)c(C#N)c(-c2ccc3oc(=O)ccc3c2)n1	666	815						
C#CCSc1nc(Sc2nnnn2CCN(C)C)c(C#N)c(-c2ccc(C)cc2)n1	109	120						
C#CCSc1nc(Sc2nnnn2C)c(C#N)c(-c2cccc(OC)c2)n1	3150	1020						
C#CCSc1nc(Nc2nnnn2C)c(C#N)c(-c2cc(OC)c(OC)c(OC)c2)n1	> 10000	> 10000						
C#CCSc1nc(-c2cc(OC)c(OC)c(OC)c2)c(C#N)c(N2CCCCC2)n1	> 10000	> 5000						
C#CCSc1nc(Sc2nnnn2C)c(C#N)c(-c2ccc[nH]2)n1	> 20000	> 10000						
C#CCSc1nc(Sc2nnnn2C)c(C#N)c(-c2ccc(Cl)c(Cl)c2)n1	943	339						
C#CCSc1nc(Nc2cccc(C(F)(F)F)c2)c(C#N)c(-c2cc(OC)c(OC)c(OC)c2)n1	> 10000	> 10000						
C#CCSc1nc(Sc2nccs2)c(C#N)c(-c2ccc(Cl)c(Cl)c2)n1	63	112						
C#CCSc1nc(Sc2nnnn2CCN(C)C)c(C#N)c(-c2ccc(Cl)c(Cl)c2)n1	391	172						
C#CCSc1nc(Sc2nnnn2C)c(C#N)c(-c2cc(OC)c(OC)c(OC)c2)n1	360	250						
CCCSc1nc(Sc2nccs2)c(C#N)c(-c2ccc(Cl)cc2)n1	> 10000	> 10000						
C#CCSc1nc(Sc2nccs2)c(C#N)c(-c2ccncc2)n1	1480	1060						
C=CC(=O)Nc1ccccc1CN(C(=O)Nc1cccc(C(F)(F)F)c1)C1CCN(C(C)CCC)CC1 (centres undefined)			10.2	25.3	17.9	16.2	5.59	
C#CCSc1nc(Sc2nnnn2C)c(C#N)c(-c2ccc3oc(=O)ccc3c2)n1	1250	820						
N#Cc1c(Sc2nccs2)nc(SCc2cn(Cc3ccccc3)nn2)nc1-c1ccc(Cl)cc1	> 10000	> 10000						

Structure (SMILES)	IC50 [1] [nM]	IC50 [2] [nM]	IC50 [3] [µM]	IC50 [4] [µM]	IC50 [5] [µM]	IC50 [6] [µM]	IC50 [7] [µM]	inhibition [8]
C#CCSc1nc(Sc2nnc(C)s2)c(C#N)c(-c2cc(OC)c(OC)c(OC)c2)n1	153	134						
C=CCSc1nc(Sc2nccs2)c(C#N)c(-c2ccc(Cl)cc2)n1	> 10000	> 10000						
C#CCSc1nc(-c2cc(OC)c(OC)c(OC)c2)c(C#N)c(N2CCOCC2)n1	> 10000	> 10000						
C#CCSc1nc(Sc2nnnn2CCN(C)C)c(C#N)c(-c2cc(OC)c(OC)c(OC)c2)n1	591	199						
C#CCSc1nc(Sc2nnc(N)s2)c(C#N)c(-c2cc(OC)c(OC)c(OC)c2)n1	821	107						
C#CCSc1nc(Sc2nnnn2C)c(C#N)c(-c2ccc(C(C)C)cc2)n1	1090	369						
C#CCSc1nc(Sc2nccs2)c(C#N)c(-c2cccc(Cl)c2)n1	362	140						
C#CCSc1nc(Sc2nccn2C)c(C#N)c(-c2cc(OC)c(OC)c(OC)c2)n1	> 10000	> 2500						
C#CCSc1nc(Sc2nnnn2C)c(C#N)c(-c2c[nH]c3ccccc23)n1	> 20000	> 10000						
C#CCSc1nc(Sc2nccs2)c(C#N)c(-c2ccc3oc(=O)ccc3c2)n1	789	202						
C#CCSc1nc(Sc2nc3ccccc3s2)c(C#N)c(-c2cc(OC)c(OC)c(OC)c2)n1	> 10000	> 5000	> 20	> 20	> 20	> 20	> 20	
C#CCSc1nc(Sc2nccs2)c(C#N)c(-c2ccc[nH]2)n1	> 20000	> 10000	> 20	> 20	> 20	> 20	> 20	
C#CCSc1nc(Nc2ccc(OC)cc2)c(C#N)c(-c2cc(OC)c(OC)c(OC)c2)n1	> 10000	> 10000						
C#CCSc1nc(Sc2nc(C)cs2)c(C#N)c(-c2cc(OC)c(OC)c(OC)c2)n1	> 10000	> 10000	> 20	> 20	> 20	> 20	> 20	inactive
C#CCSc1nc(Sc2nnnn2CCN(C)C)c(C#N)c(-c2cccc(Cl)c2)n1	106	380	4.12	3.54	5.32	8.64	6.48	
C#CCSc1nc(Sc2nccs2)c(C#N)c(-c2ccc(Cl)cc2)n1	36.6	96	3.23	3.62	5.35	6.04	4.13	
C#CCSc1nc(-c2cc(OC)c(OC)c(OC)c2)c(C#N)c(N2CCSCC2)n1	> 10000	> 5000						
C#CCSc1nc(Sc2nnnn2C)c(C#N)c(-c2cccs2)n1	> 20000	> 10000						
C#CCSc1nc(-c2cc(OC)c(OC)c(OC)c2)c(C#N)c(N2CCNCC2)n1	> 10000	> 5000						
C#CCSc1nc(Sc2nnnn2C)c(C#N)c(-c2cccc(Cl)c2)n1	644	291						
C#CCSc1nc(Sc2nccs2)c(C#N)c(-c2cc(OC)c(OC)c(OC)c2)n1	141	77						
C#CCSc1nc(Sc2nc[nH]n2)c(C#N)c(-c2cc(OC)c(OC)c(OC)c2)n1	1220	> 5000	> 20	> 20	> 20	> 20	> 20	
